Laboratory results as given in ChEMBL document CHEMBL4373710, “DNA Structural Alteration Leading to Antibacterial Properties of 6-Nitroquinoxaline Derivatives” (J Med Chem, 2019).
In brackets after ≈: the same amount, converted by molar mass. Activity calls are given as the source filed them. No cut-off for these calls is given here.

Key:
[1] = test system: DNA; test: Binding affinity to Staphylococcus aureus DNA assessed as appearance of induced CD up to 60 uM by circular dichroism method; assay type: nucleic-acid assay
Summary of the method: (§1)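 Genomic DNA isolated from overnight cultures of each strain. Titrated with compound from 15 to 60 µM in a 10 mm quartz cuvette. CD spectra recorded from 230 to 500 nm at 100 nm/min; ellipticity followed at 320 nm.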

[2] = test system: Staphylococcus aureus; test: Induction of morphological changes in Staphylococcus aureus assessed as change in microbe length at 3.5 uM by atomic force microscopic analysis (reference value: 1.37 +/- 0.09 micrometer); assay type: functional
[3] = test system: HEK293; test: Cytotoxicity against HEK293 cells measured after 24 hrs by MTT assay; assay type: cell-based; conditions: Homo sapiens, HEK293, 24 h
Summary of the method: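 HEK 293 cells, 4000/well, seeded overnight in DMEM + 10% FBS at 37°C in CO2; compound dose series for 24 h (final DMSO <0.5%, DMSO-only control). MTT at 1 mg/mL final for 3 h, formazan dissolved in DMSO, absorbance 595 nm; IC50 from triplicate OD data.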

[4] = test system: Pseudarthrobacter chlorophenolicus; test: Binding affinity to Arthrobacter chlorophenolicus DNA assessed as appearance of induced CD up to 60 uM by circular dichroism method; summary of the method: as §1

Question: With `CN(C)CCCNc1nc2cc([N+](=O)[O-])ccc2nc1NCc1ccc(C(F)(F)F)cc1` as the compound, how does the Activity [1] read?
Answer: Active

Question: What about the Activity [2] of the same compound?
Answer: 2.3 um

Question: And the IC50 [3]?
Answer: 5.66 µg/mL (≈ 12.6 µM)

Question: And the Activity [4]?
Answer: Active
